From ChEMBL document CHEMBL4265915, “b-Annulated 1,4-dihydropyridines as Notch inhibitors” (Bioorg Med Chem Lett, 2018)
pIC50: −log10 of the molar value.

Assays:
[1] = molecular target: T1, Neurogenic locus notch homolog protein 1 (Homo sapiens, UniProt P46531); assay: Inhibition of Notch1 deltaE mutant (unknown origin) expressed in HEK293 cells after 16 hrs by […] luciferase reporter gene assay; assay type: cell-based
Target sequence in this assay (P46531 19-2555 limits assumed): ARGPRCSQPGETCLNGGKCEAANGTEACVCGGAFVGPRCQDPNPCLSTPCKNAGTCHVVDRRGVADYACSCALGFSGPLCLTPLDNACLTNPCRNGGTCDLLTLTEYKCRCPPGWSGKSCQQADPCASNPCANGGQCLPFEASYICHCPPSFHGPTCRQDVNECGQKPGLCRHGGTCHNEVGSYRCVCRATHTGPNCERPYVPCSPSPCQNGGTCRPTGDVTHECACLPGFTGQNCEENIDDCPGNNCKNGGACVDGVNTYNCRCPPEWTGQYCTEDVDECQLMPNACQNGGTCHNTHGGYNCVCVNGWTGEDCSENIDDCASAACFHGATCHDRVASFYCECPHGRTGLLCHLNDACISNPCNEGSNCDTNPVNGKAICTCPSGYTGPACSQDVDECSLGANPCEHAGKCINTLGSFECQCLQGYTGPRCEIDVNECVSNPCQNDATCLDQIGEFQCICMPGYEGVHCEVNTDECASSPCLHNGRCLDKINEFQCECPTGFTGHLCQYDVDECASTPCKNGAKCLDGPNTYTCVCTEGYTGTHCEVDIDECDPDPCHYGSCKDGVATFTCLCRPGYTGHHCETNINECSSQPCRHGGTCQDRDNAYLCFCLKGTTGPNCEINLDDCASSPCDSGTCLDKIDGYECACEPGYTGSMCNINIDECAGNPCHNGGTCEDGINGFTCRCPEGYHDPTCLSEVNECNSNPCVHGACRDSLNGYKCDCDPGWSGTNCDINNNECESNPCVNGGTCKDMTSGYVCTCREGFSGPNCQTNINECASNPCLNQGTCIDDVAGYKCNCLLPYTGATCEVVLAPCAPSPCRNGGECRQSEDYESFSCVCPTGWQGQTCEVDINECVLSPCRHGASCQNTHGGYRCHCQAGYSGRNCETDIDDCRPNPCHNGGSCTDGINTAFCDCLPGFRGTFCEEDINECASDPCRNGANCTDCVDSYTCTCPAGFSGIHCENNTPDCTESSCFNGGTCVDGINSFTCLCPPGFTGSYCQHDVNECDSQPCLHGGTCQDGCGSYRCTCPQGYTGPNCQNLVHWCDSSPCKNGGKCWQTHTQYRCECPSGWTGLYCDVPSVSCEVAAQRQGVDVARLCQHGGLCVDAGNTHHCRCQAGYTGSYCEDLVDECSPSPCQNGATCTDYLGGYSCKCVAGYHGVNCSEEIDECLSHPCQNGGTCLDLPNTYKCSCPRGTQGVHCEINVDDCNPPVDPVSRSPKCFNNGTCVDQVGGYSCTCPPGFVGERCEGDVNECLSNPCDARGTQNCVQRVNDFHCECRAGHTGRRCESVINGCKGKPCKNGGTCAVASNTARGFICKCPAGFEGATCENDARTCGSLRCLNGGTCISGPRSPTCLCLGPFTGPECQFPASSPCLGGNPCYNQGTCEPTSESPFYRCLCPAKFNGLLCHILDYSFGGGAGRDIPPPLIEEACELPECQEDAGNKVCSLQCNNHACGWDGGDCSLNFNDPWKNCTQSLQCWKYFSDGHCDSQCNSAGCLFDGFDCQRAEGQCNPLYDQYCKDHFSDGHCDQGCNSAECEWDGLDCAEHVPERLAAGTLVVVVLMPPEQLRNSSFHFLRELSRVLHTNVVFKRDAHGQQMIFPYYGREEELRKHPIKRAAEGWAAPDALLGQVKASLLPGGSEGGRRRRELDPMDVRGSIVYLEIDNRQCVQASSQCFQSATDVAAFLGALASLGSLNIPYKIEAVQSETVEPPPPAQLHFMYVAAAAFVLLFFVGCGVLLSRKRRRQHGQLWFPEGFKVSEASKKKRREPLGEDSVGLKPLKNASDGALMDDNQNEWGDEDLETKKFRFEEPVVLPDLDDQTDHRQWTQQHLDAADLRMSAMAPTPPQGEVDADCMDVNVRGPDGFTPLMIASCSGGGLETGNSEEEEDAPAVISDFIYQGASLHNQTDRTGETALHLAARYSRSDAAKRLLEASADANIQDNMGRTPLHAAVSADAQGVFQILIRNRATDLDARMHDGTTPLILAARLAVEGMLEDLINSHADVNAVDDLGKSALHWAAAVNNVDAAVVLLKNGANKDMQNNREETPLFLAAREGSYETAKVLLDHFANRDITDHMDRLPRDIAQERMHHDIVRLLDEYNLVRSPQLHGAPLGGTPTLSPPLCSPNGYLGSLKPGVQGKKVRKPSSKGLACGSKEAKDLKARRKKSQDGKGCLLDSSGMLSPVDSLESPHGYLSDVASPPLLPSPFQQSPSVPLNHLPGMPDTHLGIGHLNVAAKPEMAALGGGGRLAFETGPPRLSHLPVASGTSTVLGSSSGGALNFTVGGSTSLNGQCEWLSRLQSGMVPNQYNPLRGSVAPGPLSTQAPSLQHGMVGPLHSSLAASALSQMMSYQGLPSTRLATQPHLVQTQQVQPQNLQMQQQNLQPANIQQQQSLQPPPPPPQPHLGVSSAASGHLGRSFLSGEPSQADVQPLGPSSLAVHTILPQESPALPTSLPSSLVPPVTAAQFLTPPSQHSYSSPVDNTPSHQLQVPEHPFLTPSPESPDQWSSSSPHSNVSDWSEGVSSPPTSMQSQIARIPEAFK

[2] = tested on: HCT-116; assay: Antiproliferative activity against human HCT116 cells after 72 hrs by SYBR green dye based fluorescence assay; assay type: functional, cell-based; conditions: for pIC50: HCT-116, 72 h
In short: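 HCT-116 colon cancer cells were incubated for 72 h with a concentration series of test agent, with a vehicle-treated control. Proliferation was measured, and the IC50 was derived from the dose-response curve.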

[3] = molecular target: T1, Neurogenic locus notch homolog protein 1; assay: Potency index, ratio of FLI-06 IC50 to compound IC50 for inhibition of Notch1 deltaE mutant (unknown origin)
Target sequence in this assay (P46531 whole entry): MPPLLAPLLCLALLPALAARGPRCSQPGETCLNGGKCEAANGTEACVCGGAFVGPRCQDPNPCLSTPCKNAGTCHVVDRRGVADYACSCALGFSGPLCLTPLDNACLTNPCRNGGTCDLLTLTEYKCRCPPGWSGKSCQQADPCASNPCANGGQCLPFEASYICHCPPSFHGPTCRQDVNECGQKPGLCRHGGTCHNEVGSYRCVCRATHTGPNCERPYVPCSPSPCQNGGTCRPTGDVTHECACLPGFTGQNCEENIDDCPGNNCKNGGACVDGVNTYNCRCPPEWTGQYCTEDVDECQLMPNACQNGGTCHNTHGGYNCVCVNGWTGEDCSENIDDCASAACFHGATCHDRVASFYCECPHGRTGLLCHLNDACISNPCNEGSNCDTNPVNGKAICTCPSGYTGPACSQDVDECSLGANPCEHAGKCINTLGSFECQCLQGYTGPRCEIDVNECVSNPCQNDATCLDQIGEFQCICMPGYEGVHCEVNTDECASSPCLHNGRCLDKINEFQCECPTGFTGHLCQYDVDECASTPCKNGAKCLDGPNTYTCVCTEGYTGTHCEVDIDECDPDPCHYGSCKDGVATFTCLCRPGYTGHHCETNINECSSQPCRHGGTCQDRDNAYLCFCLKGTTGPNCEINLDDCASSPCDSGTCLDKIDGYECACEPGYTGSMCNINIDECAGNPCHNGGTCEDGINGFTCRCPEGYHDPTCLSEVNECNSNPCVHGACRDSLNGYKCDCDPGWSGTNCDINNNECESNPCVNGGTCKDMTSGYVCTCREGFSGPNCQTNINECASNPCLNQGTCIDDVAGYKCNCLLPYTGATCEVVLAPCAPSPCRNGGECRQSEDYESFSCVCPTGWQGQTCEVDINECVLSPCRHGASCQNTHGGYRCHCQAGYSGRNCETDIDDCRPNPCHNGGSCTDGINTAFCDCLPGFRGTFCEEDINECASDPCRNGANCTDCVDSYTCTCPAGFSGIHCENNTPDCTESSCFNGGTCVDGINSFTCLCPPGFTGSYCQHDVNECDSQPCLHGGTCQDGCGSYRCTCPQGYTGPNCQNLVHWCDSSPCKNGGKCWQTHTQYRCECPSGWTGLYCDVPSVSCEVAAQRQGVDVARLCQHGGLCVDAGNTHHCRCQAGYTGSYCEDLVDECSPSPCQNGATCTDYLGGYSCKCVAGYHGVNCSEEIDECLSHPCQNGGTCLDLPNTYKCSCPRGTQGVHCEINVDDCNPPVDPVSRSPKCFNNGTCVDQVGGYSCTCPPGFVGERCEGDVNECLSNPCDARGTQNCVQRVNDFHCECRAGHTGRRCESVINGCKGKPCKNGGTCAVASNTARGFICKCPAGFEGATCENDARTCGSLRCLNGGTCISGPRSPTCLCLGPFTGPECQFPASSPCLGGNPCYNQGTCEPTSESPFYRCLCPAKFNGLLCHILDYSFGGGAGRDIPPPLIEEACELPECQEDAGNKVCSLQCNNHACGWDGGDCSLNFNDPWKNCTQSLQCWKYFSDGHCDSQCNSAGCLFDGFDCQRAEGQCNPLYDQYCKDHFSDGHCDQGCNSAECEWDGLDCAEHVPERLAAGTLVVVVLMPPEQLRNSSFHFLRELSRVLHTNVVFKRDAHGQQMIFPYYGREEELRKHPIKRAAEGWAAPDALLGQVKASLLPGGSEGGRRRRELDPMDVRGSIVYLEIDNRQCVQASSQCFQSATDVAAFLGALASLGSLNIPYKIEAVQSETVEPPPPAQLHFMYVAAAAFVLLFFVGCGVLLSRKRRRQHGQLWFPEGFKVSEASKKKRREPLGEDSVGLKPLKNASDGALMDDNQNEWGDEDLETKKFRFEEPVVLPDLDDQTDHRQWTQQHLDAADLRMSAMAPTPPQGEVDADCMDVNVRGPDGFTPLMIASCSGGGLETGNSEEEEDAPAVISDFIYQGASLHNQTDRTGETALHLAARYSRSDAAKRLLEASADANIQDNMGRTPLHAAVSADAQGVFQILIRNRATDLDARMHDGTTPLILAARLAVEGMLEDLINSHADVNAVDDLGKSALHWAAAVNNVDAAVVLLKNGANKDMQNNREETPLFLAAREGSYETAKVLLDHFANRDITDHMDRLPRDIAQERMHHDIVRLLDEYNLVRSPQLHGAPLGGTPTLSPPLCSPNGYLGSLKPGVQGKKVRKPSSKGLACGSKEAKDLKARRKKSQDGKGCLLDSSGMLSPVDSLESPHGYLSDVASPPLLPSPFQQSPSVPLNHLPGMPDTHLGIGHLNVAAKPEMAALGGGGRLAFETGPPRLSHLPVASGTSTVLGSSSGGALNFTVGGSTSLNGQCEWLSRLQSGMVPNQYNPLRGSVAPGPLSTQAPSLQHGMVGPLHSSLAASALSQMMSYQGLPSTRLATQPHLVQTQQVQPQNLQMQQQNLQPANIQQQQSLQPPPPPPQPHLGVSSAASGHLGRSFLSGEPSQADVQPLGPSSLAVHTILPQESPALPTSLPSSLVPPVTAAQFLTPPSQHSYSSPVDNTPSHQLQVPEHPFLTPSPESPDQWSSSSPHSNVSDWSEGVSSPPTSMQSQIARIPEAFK

[4] = tested on: HCT-116; assay: Potency index, ratio of DAPM IC50 to compound IC50 for antiproliferative activity against human HCT116 cells; assay type: functional

CC1=C(C(=O)OCC2CCN(C(=O)OC(C)(C)C)CC2)C(c2ccc(Br)cc2F)C2=C(CC(C)(C)CC2=O)N1 (configuration not stated)
pIC50 [1]: < 5.00

CC1=C(C(=O)OCC2CCN(C(=O)OC(C)(C)C)CC2)C(c2cccc(C(C)C)c2)C2=C(CC(C)(C)CC2=O)N1 (configuration not stated)
pIC50 [1]: 5.48

CC1=C(C(=O)OCC2CCN(C(=O)OC(C)(C)C)CC2)C(c2cccc(C(F)(F)F)c2)C2=C(CC(C)(C)CC2=O)N1 (configuration not stated)
pIC50 [1]: 6.12

CC1=C(C(=O)OCc2ccc(C(C)(C)C)cc2)C(c2cccc(Br)c2)C2=C(CC(C)(C)CC2=O)N1 (configuration not stated)
pIC50 [1]: 5.37

CC1=C(C(=O)OCc2cnccn2)C(c2cccc(Br)c2)C2=C(CC(C)(C)CC2=O)N1 (configuration not stated)
pIC50 [1]: 6.07

CC1=C(C(=O)OC2CCN(C(=O)OC(C)(C)C)CC2)C(c2cccc(Br)c2)C2=C(CC(C)(C)CC2=O)N1 (configuration not stated)
pIC50 [1]: < 5.00

CC1=C(C(=O)OCC2CCN(C(=O)OC(C)(C)C)CC2)C(c2cccc(C#N)c2)C2=C(CC(C)(C)CC2=O)N1 (configuration not stated)
pIC50 [1]: 6.66

CC1=C(C(=O)OCC2CCN(C(=O)OC(C)(C)C)CC2)[C@H](c2cccc(Br)c2)C2=C(CC(C)(C)CC2=O)N1
Activity [2]: Dose-dependent effect | pIC50 [2]: 6.66 | pIC50 [1]: 6.89 | Ratio IC50 [3]: 20 | Ratio IC50 [4]: 55

CC1=C(C(=O)OC2CCCCC2)C(c2cccc(C#N)c2)C2=C(CC(C)(C)CC2=O)N1 (configuration not stated)
pIC50 [1]: 4.36

CC1=C(C(=O)OCC2CCN(C(=O)OC(C)(C)C)CC2)C(c2ccc3ccccc3n2)C2=C(CC(C)(C)CC2=O)N1 (configuration not stated)
pIC50 [1]: 6.48

CC1=C(C(=O)OCC2CCN(C(=O)OC(C)(C)C)CC2)C(c2ccc3c(c2)OCCO3)C2=C(CC(C)(C)CC2=O)N1 (configuration not stated)
pIC50 [1]: 5.82

CC1=C(C(=O)OC2CCCCC2)C(c2cccc(Br)c2)C2=C(CC(C)(C)CC2=O)N1 (configuration not stated)
pIC50 [1]: 5.38

CC1=C(C(=O)OC2CCCCC2)C(c2cccc(C(F)(F)F)c2)C2=C(CC(C)(C)CC2=O)N1 (configuration not stated)
pIC50 [1]: 4.83

CC1=C(C(=O)O[C@H](CC#N)c2ccccc2)C(c2cccc(Br)c2)C2=C(CC(C)(C)CC2=O)N1 (some centres not stated)
pIC50 [1]: < 5.00

CC1=C(C(=O)OC2CCCCC2)C(c2ccc3c(c2)OCCO3)C2=C(CC(C)(C)CC2=O)N1 (configuration not stated)
pIC50 [1]: 4.91

COC(=O)[C@@H](NC(=O)[C@H](C)NC(=O)Cc1cc(F)cc(F)c1)c1ccccc1
Activity [2]: Dose-dependent effect | pIC50 [2]: 4.92

CC1=C(C(=O)OC23CC4CC(CC(C4)C2)C3)C(c2cccc(Br)c2)C2=C(CC(C)(C)CC2=O)N1 (configuration not stated)
pIC50 [1]: < 5.00

CC1=C(C(=O)OCC2CCN(C(=O)OC(C)(C)C)CC2)C(c2cccc(Br)c2)C2=C(CC(C)(C)CC2=O)N1 (configuration not stated)
pIC50 [1]: 6.44

CC1=C(C(=O)OCC2CCN(C(=O)OC(C)(C)C)CC2)[C@@H](c2cccc(Br)c2)C2=C(CC(C)(C)CC2=O)N1
pIC50 [1]: 5.59

CC1=C(C(=O)OCC2CCN(C(=O)OC(C)(C)C)CC2)C(c2cccc([N+](=O)[O-])c2)C2=C(CC(C)(C)CC2=O)N1 (configuration not stated)
pIC50 [1]: < 5.00

CC1=C(C(=O)OCC2CCN(C(=O)OC(C)(C)C)CC2)C(c2cccc(-c3ccc4[nH]ccc4c3)c2)C2=C(CC(C)(C)CC2=O)N1 (configuration not stated)
pIC50 [1]: 6.11

CC1=C(C(=O)OCC2CCN(C(=O)OC(C)(C)C)CC2)C(c2ccc(-c3ccccc3)cc2)C2=C(CC(C)(C)CC2=O)N1 (configuration not stated)
pIC50 [1]: < 5.00

CC1=C(C(=O)OC2CCCCC2)C(c2ccc([N+](=O)[O-])cc2)C2=C(CC(C)(C)CC2=O)N1 (configuration not stated)
Activity [2]: Dose-dependent effect | pIC50 [2]: 5.74 | pIC50 [1]: 5.60

CC1=C(C(=O)OCC2CCN(C(=O)OC(C)(C)C)CC2)C(c2cc(Cl)cc(Cl)c2)C2=C(CC(C)(C)CC2=O)N1 (configuration not stated)
pIC50 [1]: 6.19

CC1=C(C(=O)OCCC2CCN(C(=O)OC(C)(C)C)CC2)C(c2cccc(Br)c2)C2=C(CC(C)(C)CC2=O)N1 (configuration not stated)
pIC50 [1]: 5.53
